Data published in ChEMBL document CHEMBL1649231, “In vitro activities of panduratin A against clinical Staphylococcus strains” (2009).
Values after ≈ are worked out from the molar mass of the structure shown.

What was measured:
Assay type in all cases: functional
Staphylococcus aureus [1] = assay: Antimicrobial activity against methicillin-susceptible Staphylococcus aureus assessed as intermediate resistant isolates after 24 hrs by broth microdilution method
[2] = test system: Staphylococcus epidermidis; assay: Antimicrobial activity against methicillin-resistant coagulase-negative Staphylococcus epidermidis after 24 hrs by broth microdilution method
Outline: (§1)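 Clinical isolates came from blood, body fluids, genital secretions, pus or sputum, identified conventionally or by Vitek. MICs were run by CLSI M7-A6 broth microdilution in Mueller-Hinton broth with 5 × 10^5 CFU/ml inoculum. Agents were twofold serially diluted, starting from 10% DMSO. Drug-free and uninoculated controls were included. Plates were incubated aerobically at 37°C for 24 h; MIC is the lowest concentration giving no visible growth.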

[3] = test system: Staphylococcus haemolyticus; assay: Antimicrobial activity against methicillin-resistant coagulase-negative Staphylococcus haemolyticus assessed as intermediate resistant isolates after 24 hrs by broth microdilution method
[4] = test system: Staphylococcus haemolyticus; assay: Antimicrobial activity against methicillin-resistant coagulase-negative Staphylococcus haemolyticus assessed as susceptible isolates after 24 hrs by broth microdilution method
Staphylococcus aureus [5] = assay: Antimicrobial activity against methicillin-susceptible Staphylococcus aureus after 24 hrs by broth microdilution method; outline: as §1
[6] = test system: Staphylococcus epidermidis; assay: Antimicrobial activity against methicillin-susceptible coagulase-negative Staphylococcus epidermidis after 24 hrs by broth microdilution method; outline: as §1
Staphylococcus hominis [7] = assay: Antimicrobial activity against methicillin-resistant coagulase-negative Staphylococcus hominis assessed as intermediate resistant isolates after 24 hrs by broth microdilution method
Mammaliicoccus sciuri [8] = assay: Antimicrobial activity against methicillin-susceptible coagulase-negative Staphylococcus sciuri assessed as resistant isolates after 24 hrs by broth microdilution method
Staphylococcus hominis [9] = assay: Antimicrobial activity against methicillin-susceptible coagulase-negative Staphylococcus hominis assessed as susceptible isolates after 24 hrs by broth microdilution method
Staphylococcus simulans [10] = assay: Antimicrobial activity against methicillin-resistant coagulase-negative Staphylococcus simulans assessed as resistant isolates after 24 hrs by broth microdilution method
[11] = test system: Staphylococcus haemolyticus; assay: Antimicrobial activity against methicillin-resistant coagulase-negative Staphylococcus haemolyticus assessed as resistant isolates after 24 hrs by broth microdilution method
[12] = test system: Staphylococcus epidermidis; assay: Antimicrobial activity against methicillin-susceptible coagulase-negative Staphylococcus epidermidis assessed as susceptible isolates after 24 hrs by broth microdilution method
Mammaliicoccus sciuri [13] = assay: Antimicrobial activity against methicillin-susceptible coagulase-negative Staphylococcus sciuri assessed as susceptible isolates after 24 hrs by broth microdilution method
Outline: (§2)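 Clinical isolates from blood, body fluids, pus, sputum or genital secretions, identified conventionally or by Vitek, were tested alongside ATCC 29213 and ATCC 12228 controls. CLSI M7-A6 broth microdilution in Mueller-Hinton broth used twofold dilutions from a 10% DMSO solution and 5 × 10^5 CFU/ml inoculum. Drug-free and uninoculated wells served as controls; incubation was aerobic at 37°C for 24 h. MIC was the lowest concentration with no visible growth.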

Staphylococcus hominis [14] = assay: Antimicrobial activity against methicillin-susceptible coagulase-negative Staphylococcus hominis after 24 hrs by broth microdilution method; outline: as §1
Staphylococcus simulans [15] = assay: Antimicrobial activity against methicillin-resistant coagulase-negative Staphylococcus simulans assessed as intermediate resistant isolates after 24 hrs by broth microdilution method
Staphylococcus hominis [16] = assay: Bactericidal activity against methicillin-susceptible coagulase-negative Staphylococcus hominis after 24 hrs by plate counting method
Outline: (§3)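 Clinical staphylococcal isolates from patient body fluids, blood, genital secretions, pus or sputum; species by conventional methods or Vitek. Twofold dilutions in Mueller-Hinton broth, inoculum 5 × 10^5 CFU/ml, 37°C aerobic 24 h (CLSI M7-A6 microdilution). About 100 μl from each well without visible growth spread on MHA; 37°C 24 h. MBC = lowest concentration giving no growth on agar.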

[17] = test system: Staphylococcus epidermidis; assay: Antimicrobial activity against methicillin-resistant coagulase-negative Staphylococcus epidermidis assessed as resistant isolates after 24 hrs by broth microdilution method
Staphylococcus aureus [18] = assay: Antimicrobial activity against methicillin-susceptible Staphylococcus aureus assessed as resistant isolates after 24 hrs by broth microdilution method
Staphylococcus hominis [19] = assay: Antimicrobial activity against methicillin-resistant coagulase-negative Staphylococcus hominis assessed as resistant isolates after 24 hrs by broth microdilution method
Staphylococcus simulans [20] = assay: Antimicrobial activity against methicillin-susceptible coagulase-negative Staphylococcus simulans assessed as susceptible isolates after 24 hrs by broth microdilution method; outline: as §2
[21] = test system: Staphylococcus haemolyticus; assay: Bactericidal activity against methicillin-resistant coagulase-negative Staphylococcus haemolyticus after 24 hrs by plate counting method
[22] = test system: Staphylococcus haemolyticus; assay: Antimicrobial activity against methicillin-susceptible coagulase-negative Staphylococcus haemolyticus assessed as resistant isolates after 24 hrs by broth microdilution method
Mammaliicoccus sciuri [23] = assay: Antimicrobial activity against methicillin-resistant coagulase-negative Staphylococcus sciuri after 24 hrs by broth microdilution method; outline: as §1
[24] = test system: Staphylococcus haemolyticus; assay: Bactericidal activity against methicillin-susceptible coagulase-negative Staphylococcus haemolyticus after 24 hrs by plate counting method; outline: as §3
Staphylococcus simulans [25] = assay: Antimicrobial activity against methicillin-resistant coagulase-negative Staphylococcus simulans after 24 hrs by broth microdilution method; outline: as §1
Mammaliicoccus sciuri [26] = assay: Bactericidal activity against methicillin-susceptible coagulase-negative Staphylococcus sciuri after 24 hrs by plate counting method; outline: as §3
Staphylococcus hominis [27] = assay: Antimicrobial activity against methicillin-resistant coagulase-negative Staphylococcus hominis assessed as susceptible isolates after 24 hrs by broth microdilution method
Staphylococcus aureus [28] = assay: Antimicrobial activity against methicillin-resistant Staphylococcus aureus assessed as intermediate resistant isolates after 24 hrs by broth microdilution method
Staphylococcus simulans [29] = assay: Antimicrobial activity against methicillin-resistant coagulase-negative Staphylococcus simulans assessed as susceptible isolates after 24 hrs by broth microdilution method
Staphylococcus simulans [30] = assay: Antimicrobial activity against methicillin-susceptible coagulase-negative Staphylococcus simulans after 24 hrs by broth microdilution method; outline: as §1
Mammaliicoccus sciuri [31] = assay: Antimicrobial activity against methicillin-resistant coagulase-negative Staphylococcus sciuri assessed as intermediate resistant isolates after 24 hrs by broth microdilution method
[32] = test system: Staphylococcus haemolyticus; assay: Antimicrobial activity against methicillin-susceptible coagulase-negative Staphylococcus haemolyticus after 24 hrs by broth microdilution method; outline: as §1
Staphylococcus simulans [33] = assay: Antimicrobial activity against methicillin-susceptible coagulase-negative Staphylococcus simulans assessed as resistant isolates after 24 hrs by broth microdilution method
Staphylococcus hominis [34] = assay: Antimicrobial activity against methicillin-susceptible coagulase-negative Staphylococcus hominis assessed as intermediate resistant isolates after 24 hrs by broth microdilution method; conditions: pooled result: one value given for 5 cell lines, strains, targets or settings
[35] = test system: Staphylococcus epidermidis; assay: Antimicrobial activity against methicillin-resistant coagulase-negative Staphylococcus epidermidis assessed as intermediate resistant isolates after 24 hrs by broth microdilution method
[36] = test system: Staphylococcus epidermidis; assay: Bactericidal activity against methicillin-susceptible coagulase-negative Staphylococcus epidermidis after 24 hrs by plate counting method; outline: as §3
[37] = Staphylococcus haemolyticus, 24 h

Compound: CN[C@H](CC(C)C)C(=O)N[C@H]1C(=O)N[C@@H](CC(N)=O)C(=O)N[C@H]2C(=O)N[C@H]3C(=O)N[C@H](C(=O)N[C@H](C(=O)O)c4cc(O)cc(O)c4-c4cc3ccc4O)[C@H](O)c3ccc(c(Cl)c3)Oc3cc2cc(c3O[C@@H]2O[C@H](CO)[C@@H](O)[C@H](O)[C@H]2O[C@H]2C[C@](C)(N)[C@H](O)[C@H](C)O2)Oc2ccc(cc2Cl)[C@H]1O [VANCOMYCIN]
- Activity (Staphylococcus aureus [1]): 0%
- MIC [2]: 0.125 µg/mL (≈ 0.0863 µM)
- MIC50 [2]: 0.125 µg/mL (≈ 0.0863 µM)
- MIC90 [2]: 2 µg/mL (≈ 1.38 µM)
- Activity [3]: 0%
- Activity [4]: 100%
- MIC50 (Staphylococcus aureus [5]): 0.25 µg/mL (≈ 0.173 µM)
- MIC90 (Staphylococcus aureus [5]): 0.5 µg/mL (≈ 0.345 µM)
- MIC50 [6]: 0.25 µg/mL (≈ 0.173 µM)
- MIC90 [6]: 1 µg/mL (≈ 0.69 µM)
- Activity (Staphylococcus hominis [7]): 0%
- Activity (Mammaliicoccus sciuri [8]): 0%
- Activity (Staphylococcus hominis [9]): 100%
- Activity (Staphylococcus simulans [10]): 0%
- Activity [11]: 0%
- Activity [12]: 100%
- Activity (Mammaliicoccus sciuri [13]): 100%
- MIC50 (Staphylococcus hominis [14]): 0.25 µg/mL (≈ 0.173 µM)
- MIC90 (Staphylococcus hominis [14]): 1 µg/mL (≈ 0.69 µM)
- Activity (Staphylococcus simulans [15]): 0%
- MBC50 (Staphylococcus hominis [16]): 1 µg/mL (≈ 0.69 µM)
- MBC90 (Staphylococcus hominis [16]): 4 µg/mL (≈ 2.76 µM)
- MBC (Staphylococcus hominis [16]; Staphylococcus hominis, 24 h): 0.125 µg/mL (≈ 0.0863 µM)
- Activity [17]: 0%
- Activity (Staphylococcus aureus [18]): 0%
- Activity (Staphylococcus hominis [19]): 0%
- Activity (Staphylococcus simulans [20]): 100%
- MBC50 [21]: 2 µg/mL (≈ 1.38 µM)
- MBC90 [21]: 4 µg/mL (≈ 2.76 µM)
- MBC [21, 37]: 0.5 µg/mL (≈ 0.345 µM)
- Activity [22]: 0%
- MIC (Mammaliicoccus sciuri [23]): 0.125 µg/mL (≈ 0.0863 µM)
- MIC50 (Mammaliicoccus sciuri [23]): 0.125 µg/mL (≈ 0.0863 µM)
- MIC90 (Mammaliicoccus sciuri [23]): 2 µg/mL (≈ 1.38 µM)
- MBC50 [24]: 1 µg/mL (≈ 0.69 µM)
- MBC90 [24]: 4 µg/mL (≈ 2.76 µM)
- MBC [24, 37]: 0.125 µg/mL (≈ 0.0863 µM)
- MIC (Staphylococcus simulans [25]): 0.125 µg/mL (≈ 0.0863 µM)
- MIC50 (Staphylococcus simulans [25]): 0.125 µg/mL (≈ 0.0863 µM)
- MIC90 (Staphylococcus simulans [25]): 2 µg/mL (≈ 1.38 µM)
- MBC50 (Mammaliicoccus sciuri [26]): 1 µg/mL (≈ 0.69 µM)
- MBC90 (Mammaliicoccus sciuri [26]): 4 µg/mL (≈ 2.76 µM)
- MBC (Mammaliicoccus sciuri [26]; Mammaliicoccus sciuri, 24 h): 0.125 µg/mL (≈ 0.0863 µM)
- Activity (Staphylococcus hominis [27]): 100%
- Activity (Staphylococcus aureus [28]): 0%
- Activity (Staphylococcus simulans [29]): 0%
- MIC50 (Staphylococcus simulans [30]): 0.25 µg/mL (≈ 0.173 µM)
- MIC90 (Staphylococcus simulans [30]): 1 µg/mL (≈ 0.69 µM)
- Activity (Mammaliicoccus sciuri [31]): 0%
- MIC50 [32]: 0.25 µg/mL (≈ 0.173 µM)
- MIC90 [32]: 1 µg/mL (≈ 0.69 µM)
- Activity (Staphylococcus simulans [33]): 12%
- Activity (Staphylococcus hominis [34]): 0%
- Activity [35]: 0%
- MBC50 [36]: 1 µg/mL (≈ 0.69 µM)
- MBC90 [36]: 4 µg/mL (≈ 2.76 µM)
- MBC ([36]; Staphylococcus epidermidis, 24 h): 0.125 µg/mL (≈ 0.0863 µM)

Compound: GENTAMICIN
- Activity (Staphylococcus aureus [1]): 0%
- MIC50 [2]: 8 µg/mL
- MIC90 [2]: 64 µg/mL
- Activity [3]: 7%
- Activity [4]: 45%
- MIC50 (Staphylococcus aureus [5]): 4 µg/mL
- MIC90 (Staphylococcus aureus [5]): 64 µg/mL
- MIC50 [6]: 0.125 µg/mL
- MIC90 [6]: 32 µg/mL
- Activity (Staphylococcus hominis [7]): 7%
- Activity (Mammaliicoccus sciuri [8]): 27%
- Activity (Staphylococcus hominis [9]): 73%
- Activity (Staphylococcus simulans [10]): 48%
- Activity [11]: 48%
- Activity [12]: 73%
- Activity (Mammaliicoccus sciuri [13]): 73%
- MIC50 (Staphylococcus hominis [14]): 0.125 µg/mL
- MIC90 (Staphylococcus hominis [14]): 32 µg/mL
- Activity (Staphylococcus simulans [15]): 7%
- MBC (Staphylococcus hominis [16]): 0.25 µg/mL
- MBC50 (Staphylococcus hominis [16]): 1 µg/mL
- MBC90 (Staphylococcus hominis [16]): 64 µg/mL
- Activity [17]: 48%
- Activity (Staphylococcus aureus [18]): 48%
- Activity (Staphylococcus hominis [19]): 48%
- Activity (Staphylococcus simulans [20]): 73%
- MBC [21]: 0.25 µg/mL
- MBC50 [21]: 8 µg/mL
- MBC90 [21]: 128 µg/mL
- Activity [22]: 27%
- MIC50 (Mammaliicoccus sciuri [23]): 8 µg/mL
- MIC90 (Mammaliicoccus sciuri [23]): 64 µg/mL
- MBC [24]: 0.25 µg/mL
- MBC50 [24]: 1 µg/mL
- MBC90 [24]: 64 µg/mL
- MIC50 (Staphylococcus simulans [25]): 8 µg/mL
- MIC90 (Staphylococcus simulans [25]): 64 µg/mL
- MBC (Mammaliicoccus sciuri [26]): 0.25 µg/mL
- MBC50 (Mammaliicoccus sciuri [26]): 1 µg/mL
- MBC90 (Mammaliicoccus sciuri [26]): 64 µg/mL
- Activity (Staphylococcus hominis [27]): 45%
- Activity (Staphylococcus aureus [28]): 22%
- Activity (Staphylococcus simulans [29]): 7%
- MIC50 (Staphylococcus simulans [30]): 0.125 µg/mL
- MIC90 (Staphylococcus simulans [30]): 32 µg/mL
- Activity (Mammaliicoccus sciuri [31]): 7%
- MIC50 [32]: 0.125 µg/mL
- MIC90 [32]: 32 µg/mL
- Activity (Staphylococcus simulans [33]): 27%
- Activity (Staphylococcus hominis [34]): 0%
- Activity [35]: 7%
- MBC [36]: 0.25 µg/mL
- MBC50 [36]: 1 µg/mL
- MBC90 [36]: 64 µg/mL
